Data taken from ChEMBL document CHEMBL3232811, “Mineralocorticoid receptor antagonists: identification of heterocyclic amide replacements in the oxazolidinedione series” (Bioorg Med Chem Lett, 2014).

Key:
Format in all cases: ADME, organism-based
Details in all cases: in vivo
[1] = Oral bioavailability in rat at 2 mg/kg
Procedure, shortened: (§1)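 Rat PK: compound formulated at 1 mg/mL in PEG 200:water (70:30). Dosed iv at 1 mg/kg (n = 2) and orally at 2 mg/kg (n = 3). Blood concentrations measured by LC/MS/MS after protein precipitation with acetonitrile.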

Rattus norvegicus = experiment: Dose normalized AUC in rat at 1 mg/kg, iv; design: dose 1 mg/kg, route intravenous; procedure, shortened: as §1
[2] = Volume of distribution in rat at 1 mg/kg, iv and 2 mg/kg, po; procedure, shortened: as §1

Row | bioavailability [1] | AUC/dose (Rattus norvegicus) | Vd [2] | Compound
1 | 44% | 3.7 µM·kg·h/mg | 1.2 L/kg | COc1cc(OC)cc(-c2nnc([C@@]3(Cc4ccccc4)OC(=O)N([C@H](C)c4ccccc4)C3=O)o2)c1
2 | 89% | 4.4 µM·kg·h/mg | 1 L/kg | C[C@H](c1ccccc1)N1C(=O)O[C@](Cc2ccccc2)(c2nnc(C3(c4ccccc4)CC3)o2)C1=O
